Results: ChEMBL document CHEMBL4706598 (Eur J Med Chem, 2020)
Active and inactive are the calls of the source. No cut-off for these calls is given here.

How the values were obtained:
Dipeptidyl peptidase 8 = Dipeptidyl peptidase 8 (Homo sapiens, UniProt Q6V1X1); test: Inhibition of DPP8 (unknown origin)
Dipeptidyl peptidase 9 = Dipeptidyl peptidase 9 (Homo sapiens, UniProt Q86TI2); test: Inhibition of DPP9 (unknown origin)
HepG2 = test: Cytotoxicity against human HepG2 cells assessed as reduction in cell viability at 1 to 100 uM measured after 48 hrs by MTT assay; assay type: cell-based; conditions: hepg2, 48 h, dose 1-100 µM
Method in brief: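 HepG2 cells were exposed to compound at a range of concentrations for 48 h. Viability was measured by MTT assay. Mean ± SD, n = 3.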

Mus musculus [1] = test: Anti-Hyperglycemic activity in high fat diet-fed/streptozotocin-induced type 2 diabetic mellitus C57BL/6 mouse model assessed as blood glucose level at 10 mg/kg, ip administered 30 mins prior to glucose challenge and measured after 0.5 hrs by IPGTT (reference value: 12.3 to 15.3 mM); assay type: functional; conditions: time 60 min, 1 h
Method in brief: (§1)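 Male C57BL/6 mice made type 2 diabetic by high-fat diet plus streptozotocin. Each received a single intraperitoneal dose (1, 5 or 10 mg/kg) 30 min before an intraperitoneal glucose challenge. Blood glucose was read at 0, 0.5, 1, 1.5 and 2 h. Results are mean ± SD, n = 4.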

Mus musculus [2] = test: Anti-Hyperglycemic activity in high fat diet-fed/streptozotocin-induced type 2 diabetic mellitus C57BL/6 mouse model assessed as blood glucose level at 10 mg/kg, ip administered 30 mins prior to glucose challenge and measured after 1 hrs by IPGTT (reference value: 12.3 to 15.3 mM); assay type: functional; conditions: time 90 min, 1.5 h; method in brief: as §1
Mus musculus [3] = test: Anti-Hyperglycemic activity in high fat diet-fed/streptozotocin-induced type 2 diabetic mellitus C57BL/6 mouse model assessed as blood glucose level at 10 mg/kg, ip administered 30 mins prior to glucose challenge and measured after 1.5 hrs by IPGTT (reference value: 12.3 to 15.3 mM); assay type: functional; conditions: time 120 min, 2 h; method in brief: as §1
Mus musculus [4] = test: Anti-Hyperglycemic activity in high fat diet-fed/streptozotocin-induced type 2 diabetic mellitus C57BL/6 mouse model assessed as blood glucose level at 10 mg/kg, ip administered 30 mins prior to glucose challenge and measured after 2 hrs by IPGTT (reference value: 12.3 to 15.3 mM); assay type: functional; conditions: time 150 min, 2.5 h; method in brief: as §1
Mus musculus [5] = test: Anti-Hyperglycemic activity in high fat diet-fed/streptozotocin-induced type 2 diabetic mellitus C57BL/6 mouse model assessed as reduction in AUC(0 to 120 mins) of blood glucose level at 10 mg/kg, ip administered 30 mins prior to glucose challenge and measured after 120 mins by IGTT; assay type: functional; conditions: C57BL/6, ip, 2.5 h, time 150 min
Method in brief: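 Glucose tolerance tests (intraperitoneal or oral) in HFD/STZ type 2 diabetic male C57BL/6 mice. Glucose AUC was calculated over 0–120 min. Percent reduction came from AUC normalised to saline-challenged controls. Mean ± SD, n = 4. Statistics: one-way ANOVA with LSD post-test.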

Mus musculus [6] = test: Anti-Hyperglycemic activity in high fat diet-fed/streptozotocin-induced type 2 diabetic mellitus C57BL/6 mouse model assessed as reduction in blood glucose level at 10 mg/kg/day for 14 days and measured on day 14; assay type: functional; conditions: C57BL/6, 336 h, time 14 day
Method in brief: (§2)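 HFD/STZ-induced type 2 diabetic male C57BL/6 mice were dosed at 10 mg/kg/day for 14 days. Plasma glucose was tracked over the treatment period and compared with diabetic controls. Mean ± SD of 4 mice. Statistics: one-way ANOVA with LSD post-test.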

Mus musculus [7] = test: Anti-Hyperglycemic activity in high fat diet-fed/streptozotocin-induced type 2 diabetic mellitus C57BL/6 mouse model assessed as reduction in blood glucose level at 10 mg/kg/day for 14 days and measured on day 5; assay type: functional, organism-based; conditions: time 5.0 day; method in brief: as §2
Dipeptidyl peptidase 4 = Dipeptidyl peptidase 4 (Homo sapiens, UniProt P27487); test: Inhibition of DPP4 in human Caco-2 cells using AP-AFC as substrate preincubated with enzyme for 10 mins followed by substrate addition and measured after 10 mins by fluorescence based analysis; assay type: cell-based
Dipeptidyl peptidase 4, sequence (P27487 whole entry): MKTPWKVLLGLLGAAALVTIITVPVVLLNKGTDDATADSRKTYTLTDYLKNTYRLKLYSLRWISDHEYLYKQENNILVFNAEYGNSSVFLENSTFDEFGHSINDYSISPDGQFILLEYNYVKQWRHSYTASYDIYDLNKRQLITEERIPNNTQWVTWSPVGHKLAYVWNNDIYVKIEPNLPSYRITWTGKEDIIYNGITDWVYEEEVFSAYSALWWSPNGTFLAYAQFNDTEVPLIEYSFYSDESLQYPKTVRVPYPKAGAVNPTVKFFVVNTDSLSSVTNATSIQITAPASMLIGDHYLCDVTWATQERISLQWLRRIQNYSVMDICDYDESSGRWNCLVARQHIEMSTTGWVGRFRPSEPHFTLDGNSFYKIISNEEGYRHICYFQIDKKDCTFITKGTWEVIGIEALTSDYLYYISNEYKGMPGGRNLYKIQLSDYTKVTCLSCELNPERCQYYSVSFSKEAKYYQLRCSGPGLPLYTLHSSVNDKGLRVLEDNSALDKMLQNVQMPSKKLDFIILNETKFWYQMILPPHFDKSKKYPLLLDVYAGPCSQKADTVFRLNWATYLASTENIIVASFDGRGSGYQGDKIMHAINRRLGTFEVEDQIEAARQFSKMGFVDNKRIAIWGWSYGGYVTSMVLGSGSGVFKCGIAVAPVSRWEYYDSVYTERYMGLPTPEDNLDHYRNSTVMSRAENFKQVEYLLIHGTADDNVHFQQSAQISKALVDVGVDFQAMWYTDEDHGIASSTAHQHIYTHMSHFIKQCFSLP

Dipeptidyl peptidase 8, sequence (Q6V1X1 whole entry): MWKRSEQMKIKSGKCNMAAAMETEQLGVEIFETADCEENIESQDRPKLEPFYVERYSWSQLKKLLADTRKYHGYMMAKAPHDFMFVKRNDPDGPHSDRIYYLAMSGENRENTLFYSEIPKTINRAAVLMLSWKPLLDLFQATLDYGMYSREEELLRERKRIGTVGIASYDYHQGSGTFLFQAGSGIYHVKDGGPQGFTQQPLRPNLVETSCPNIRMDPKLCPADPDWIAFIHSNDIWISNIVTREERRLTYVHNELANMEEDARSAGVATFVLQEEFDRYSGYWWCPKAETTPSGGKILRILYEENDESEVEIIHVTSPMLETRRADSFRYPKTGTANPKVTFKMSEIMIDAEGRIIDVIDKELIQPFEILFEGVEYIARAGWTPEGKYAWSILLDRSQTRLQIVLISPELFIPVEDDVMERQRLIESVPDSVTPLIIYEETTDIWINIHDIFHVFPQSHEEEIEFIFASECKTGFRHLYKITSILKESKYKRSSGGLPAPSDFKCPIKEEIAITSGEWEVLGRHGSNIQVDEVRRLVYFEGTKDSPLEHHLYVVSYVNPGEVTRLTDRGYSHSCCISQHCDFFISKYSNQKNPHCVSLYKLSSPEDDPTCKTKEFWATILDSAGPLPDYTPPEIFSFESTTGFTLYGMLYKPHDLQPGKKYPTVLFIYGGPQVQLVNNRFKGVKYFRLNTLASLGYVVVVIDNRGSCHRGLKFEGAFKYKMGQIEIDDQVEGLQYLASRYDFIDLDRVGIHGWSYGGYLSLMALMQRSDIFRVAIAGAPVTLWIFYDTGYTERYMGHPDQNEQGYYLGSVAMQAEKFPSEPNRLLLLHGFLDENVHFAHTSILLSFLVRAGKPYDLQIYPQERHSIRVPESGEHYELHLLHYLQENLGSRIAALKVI
Dipeptidyl peptidase 9, sequence (Q86TI2 whole entry): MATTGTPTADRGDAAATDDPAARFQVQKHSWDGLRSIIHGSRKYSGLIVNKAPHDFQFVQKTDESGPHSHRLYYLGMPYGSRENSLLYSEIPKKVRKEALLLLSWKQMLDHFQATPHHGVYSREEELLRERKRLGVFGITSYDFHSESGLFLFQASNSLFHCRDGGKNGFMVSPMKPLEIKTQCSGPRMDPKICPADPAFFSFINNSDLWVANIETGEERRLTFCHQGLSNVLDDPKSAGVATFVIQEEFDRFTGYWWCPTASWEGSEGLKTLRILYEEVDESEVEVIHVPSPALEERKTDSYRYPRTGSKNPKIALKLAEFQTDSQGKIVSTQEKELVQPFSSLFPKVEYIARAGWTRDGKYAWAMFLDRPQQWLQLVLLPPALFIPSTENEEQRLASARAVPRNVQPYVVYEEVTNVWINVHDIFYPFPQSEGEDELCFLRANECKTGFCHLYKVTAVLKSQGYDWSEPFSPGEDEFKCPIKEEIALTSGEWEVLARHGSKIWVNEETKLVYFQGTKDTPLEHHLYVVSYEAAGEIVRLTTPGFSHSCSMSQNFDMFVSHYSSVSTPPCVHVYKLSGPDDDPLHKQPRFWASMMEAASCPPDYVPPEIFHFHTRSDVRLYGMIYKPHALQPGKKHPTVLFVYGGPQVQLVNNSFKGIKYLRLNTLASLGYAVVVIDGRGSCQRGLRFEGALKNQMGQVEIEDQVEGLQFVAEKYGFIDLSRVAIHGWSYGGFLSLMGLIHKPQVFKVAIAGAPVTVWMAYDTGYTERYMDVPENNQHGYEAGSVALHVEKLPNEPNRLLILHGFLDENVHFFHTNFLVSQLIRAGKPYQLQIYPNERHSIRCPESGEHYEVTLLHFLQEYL

Structure (SMILES)	IC50 (Dipeptidyl peptidase 8) [µM]	IC50 (Dipeptidyl peptidase 9) [µM]	Activity (HepG2)	also measured
Clc1ccc(CCNc2cc(N3CCNCC3)nc3ccnn23)c(Cl)c1	> 100	> 100	Toxic	
Cn1c(=O)cc(N2CCC[C@@H](N)C2)n(Cc2ccccc2C#N)c1=O [ALOGLIPTIN]				Activity (Mus musculus [1]): 22.9 mM; Activity (Mus musculus [2]): 17.4 mM; Activity (Mus musculus [3]): 16.3 mM; Activity (Mus musculus [4]): 15 mM; inhibition in vivo at 10 mg/kg (Mus musculus [5]): 30%; inhibition in vivo at 10 mg/kg/day (Mus musculus [6]): 57%; Activity (Mus musculus [7]): inactive
Cc1ccc(Nc2cc(N3CCC[C@@H](N)C3)nc3ccnn23)c(N)c1	> 100	> 100		
c1cc2nc(N3CCOCC3)cc(Nc3cc[nH]n3)n2n1				IC50 (Dipeptidyl peptidase 4): > 100 µM
N[C@@H]1CCCN(c2cc(NCc3ccc(O)cc3)n3nccc3n2)C1	> 50	> 50		
Clc1ccc(Nc2cc(N3CCNCC3)nc3ccnn23)c(Cl)c1	> 100	> 100	Toxic	
N[C@@H]1CCCN(c2cc(NCc3ccc(Cl)cc3Cl)n3nccc3n2)C1	> 100	> 100		
N[C@@H]1CCCN(c2cc(Nc3cc(Cl)ccn3)n3nccc3n2)C1	> 50	> 50		
O=[N+]([O-])c1ccccc1Nc1cc(N2CCNCC2)nc2ccnn12	> 100	> 100		
N[C@@H]1CCCN(c2cc(NCc3ccccc3)n3nccc3n2)C1	> 100	> 100	Toxic	
